Assay results published in PMC10357533 (ACS Omega, 2023).
≈ marks a conversion by molar mass, not a printed value. Entries after “also recorded” stand apart in the source; their conditions may differ.

Columns and labels:
Plutella xylostella = conditions: at 500 μg/mL; cited from earlier work
M. separata = conditions: at 5 μg/mL concentration; cited from earlier work
Aedes aegypti larvae = test: Mosquito larvicidal assay; format: in vivo; conditions: for LC90: (95% confidence limits); for LC50: Aedes aegypti
Procedure, shortened: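 Larvae came from later generations of a wild-derived Ae. aegypti colony kept at 25 ± 2 °C, 65–75% RH and 12:12 h light/dark. Twenty larvae per 150 mL of test solution were exposed at 100 down to 1.5625 μg/mL (twofold steps plus 75), with DMSO as vehicle. Controls were permethrin and DMSO (1 mL/150 mL). Mortality was scored at 24–96 h over four independent experiments.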

[1] = molecular target: electric eel (Electrophorus electricus) AChE (Electrophorus electricus, UniProt O42275); test: Acetylcholinesterase; format: biochemical; conditions: for inhibition at 4 µg/mL / inhibition at 20 µg/mL / inhibition at 100 µg/mL / inhibition at 250 µg/mL: read-out: AChE inhibitory activity
Chain of electric eel (Electrophorus electricus) AChE (O42275 24-633): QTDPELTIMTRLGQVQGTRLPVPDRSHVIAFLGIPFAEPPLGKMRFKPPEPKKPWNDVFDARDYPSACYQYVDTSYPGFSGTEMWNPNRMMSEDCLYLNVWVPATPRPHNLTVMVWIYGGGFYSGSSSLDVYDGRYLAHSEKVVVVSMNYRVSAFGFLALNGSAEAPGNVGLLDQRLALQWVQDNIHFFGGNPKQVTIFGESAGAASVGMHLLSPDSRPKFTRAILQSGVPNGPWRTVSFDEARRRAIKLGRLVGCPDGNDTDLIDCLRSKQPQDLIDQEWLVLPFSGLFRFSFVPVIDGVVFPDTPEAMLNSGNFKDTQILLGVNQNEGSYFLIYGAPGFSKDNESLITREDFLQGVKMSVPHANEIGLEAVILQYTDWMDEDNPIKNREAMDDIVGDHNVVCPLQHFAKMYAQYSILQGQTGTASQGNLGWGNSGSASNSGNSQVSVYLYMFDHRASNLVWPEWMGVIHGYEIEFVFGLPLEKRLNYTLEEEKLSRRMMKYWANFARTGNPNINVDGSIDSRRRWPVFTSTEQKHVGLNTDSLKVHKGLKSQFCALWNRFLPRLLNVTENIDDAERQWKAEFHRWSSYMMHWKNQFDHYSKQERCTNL
Procedure, shortened: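 Electric eel AChE (0.25 IU/mL) was mixed with pH 8 phosphate buffer and test compound solution (500, 100, 20 or 4 μg/mL, diluted in water from DMSO stock) and held 15 min at 25 °C. DTNB (2.5 mM) and acetylthiocholine iodide (2.5 mM) were added, followed by 10 min more at 25 °C. Absorbance was read at 405 nm. Galantamine was the positive control, run in triplicate plates.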

[2] = Solubility of compounds for larvicidal testing; format: physicochemical; conditions: larvicidal test, compounds dissolved in DMSO
Anopheles arabiensis = conditions: compared with temephos; cited from earlier work

Clc1cc(Cl)c2ncnc(SCc3ccc(Cl)nc3)c2c1 [6,8-dichloro-4-(((6-chloropyridine-3-yl)methyl)thio)quinazoline]
mortality rate (Plutella xylostella): 85%

Cc1cc(Cl)cc2c1NC(c1cc(Br)nn1-c1ncccc1Cl)N(C)C2=O (centres unmarked) [2-(3-bromo-1-(3-chloropyridine-)-2-yl)-1H-pyrazol-5-yl-6-chloro-3,8-dimethyl-2,3-dihydroquinazolin-4(1H)-one]
mortality (M. separata): 80%

COc1ccc(NC(=O)Cn2c(C)nc3ccccc3c2=O)cc1 [4e, N-(4-Methoxyphenyl)-2-(2-methyl-4-oxoquinazolin-3(4H)-yl)acetamide]
LC90 (Aedes aegypti larvae; 24 h exposure): 25.81 (21.16–33.50) μg/mL | LC90 (Aedes aegypti larvae; 48 h exposure): 16.26 (12.95–22.06) μg/mL | LC90 (Aedes aegypti larvae; 72 h exposure): 12.27 (9.67–17.09) μg/mL | LC90 (Aedes aegypti larvae; 96 h exposure): 7.414 (5.780–10.598) μg/mL | LC50 (Aedes aegypti larvae; 24 h): 9.25 µg/mL (≈ 28.6 µM) | LC50 (Aedes aegypti larvae; 48 h): 4.27 µg/mL (≈ 13.2 µM) | LC50 (Aedes aegypti larvae; 72 h): 2.76 µg/mL (≈ 8.52 µM) | LC50 (Aedes aegypti larvae; 96 h): 1.28 µg/mL (≈ 3.96 µM)

Cc1ccc(NC(=O)Cn2c(C)nc3ccccc3c2=O)cc1 [4f, 2-(2-Methyl-4-oxoquinazolin-3(4H)-yl)-N-(p-tolyl)acetamide]
IC50 [1]: 186 µM | inhibition at 4 µg/mL [1]: 17.6% | inhibition at 20 µg/mL [1]: 34.2% | inhibition at 100 µg/mL [1]: 62.8% | inhibition at 250 µg/mL [1]: 98.9% | LC90 (Aedes aegypti larvae; 24 h exposure): 14.67 (13.22–16.69) μg/mL | LC90 (Aedes aegypti larvae; 48 h exposure): 14.33 (12.51–17.09) μg/mL | LC90 (Aedes aegypti larvae; 72 h exposure): 11.29 (9.56–14.17) μg/mL | LC50 (Aedes aegypti larvae; 24 h): 8.67 µg/mL (≈ 28.2 µM) | LC50 (Aedes aegypti larvae; 48 h): 5.92 µg/mL (≈ 19.3 µM) | LC50 (Aedes aegypti larvae; 72 h): 2.08 µg/mL (≈ 6.78 µM)

CC1(C)C(C=C(Cl)Cl)C1C(=O)OCc1cccc(Oc2ccccc2)c1 (centres unmarked) [permethrin, reference compound]
LC90 (Aedes aegypti larvae; 24 h exposure): 0.00246 (0.00192–0.00344) μg/mL | LC50 (Aedes aegypti larvae; 24 h): 0.000643 µg/mL (≈ 0.00164 µM)

Cc1nc2ccccc2c(=O)n1CC(=O)Nc1ccc(Br)cc1 [4a, N-(4-Bromophenyl)-2-(2-methyl-4-oxoquinazolin-3(4H)-yl)acetamide]
IC50 [1]: 714 µM | inhibition at 4 µg/mL [1]: 3.75% | inhibition at 20 µg/mL [1]: 14% | inhibition at 100 µg/mL [1]: 28.6% | inhibition at 250 µg/mL [1]: 48.5% | LC90 (Aedes aegypti larvae; 24 h exposure): 8.528 (7.729–9.730) μg/mL | LC90 (Aedes aegypti larvae; 48 h exposure): 6.396 (5.755–7.334) μg/mL | LC90 (Aedes aegypti larvae; 72 h exposure): 5.273 (4.620–6.340) μg/mL | LC90 (Aedes aegypti larvae; 96 h exposure): 4.470 (3.864–5.530) μg/mL | LC50 (Aedes aegypti larvae; 24 h): 5.82 µg/mL (≈ 15.6 µM) | LC50 (Aedes aegypti larvae; 48 h): 3.66 µg/mL (≈ 9.84 µM) | LC50 (Aedes aegypti larvae; 72 h): 2.26 µg/mL (≈ 6.07 µM) | LC50 (Aedes aegypti larvae; 96 h): 1.49 µg/mL (≈ 3.99 µM)

Cc1ccccc1NC(=O)Cn1c(C)nc2ccccc2c1=O [4g, 2-(2-Methyl-4-oxoquinazolin-3(4H)-yl)-N-(o-tolyl)acetamide]
solubility [2]: insoluble; also recorded: not soluble | IC50 [1]: 488 µM | inhibition at 4 µg/mL [1]: -1.33% | inhibition at 20 µg/mL [1]: 13.4% | inhibition at 100 µg/mL [1]: 34.6% | inhibition at 250 µg/mL [1]: 73.1%

Cc1nc2ccccc2c(=O)n1CC(=O)Nc1ccc(Cl)cc1 [4b, N-(4-Chlorophenyl)-2-(2-methyl-4-oxoquinazolin-3(4H)-yl)acetamide]
IC50 [1]: 500 µM | inhibition at 4 µg/mL [1]: 18.1% | inhibition at 20 µg/mL [1]: 26.6% | inhibition at 100 µg/mL [1]: 34.7% | inhibition at 250 µg/mL [1]: 72.9% | LC90 (Aedes aegypti larvae; 24 h exposure): 31.11 (26.90–37.20) μg/mL | LC90 (Aedes aegypti larvae; 48 h exposure): 7.610 (6.607–9.160) μg/mL | LC90 (Aedes aegypti larvae; 72 h exposure): 6.945 (6.055–8.327) μg/mL | LC50 (Aedes aegypti larvae; 24 h): 12.7 µg/mL (≈ 38.7 µM) | LC50 (Aedes aegypti larvae; 48 h): 3.64 µg/mL (≈ 11.1 µM) | LC50 (Aedes aegypti larvae; 72 h): 3.48 µg/mL (≈ 10.6 µM)

Cc1nc2ccccc2c(=O)n1CC(=O)Nc1ccccc1 [4h, 2-(2-Methyl-4-oxoquinazolin-3(4H)-yl)-N-phenylacetamide]
LC90 (Aedes aegypti larvae; 96 h exposure): >50 (96 h) μg/mL | LC50 (Aedes aegypti larvae; 96 h): > 50 µg/mL | larvicidal activity (in words) (Aedes aegypti larvae; compared with the other compounds): less activity

COC(=O)C1=C(C)Nc2nc3ccc(I)cc3c(=O)n2C1c1ccc(Cl)cc1 (centres unmarked) [methyl 4-(4-chlorophenyl)-8-iodo-2-methyl-6-oxo-1,6-dihydro-4H-pyrimido[2,1-b]quinazoline-3-carboxylate]
larvicidal activity (in words) (Anopheles arabiensis): significantly stronger than temephos

Cc1nc2ccccc2c(=O)n1CC(=O)Nc1cccc(Cl)c1 [4c, N-(3-Chlorophenyl)-2-(2-methyl-4-oxoquinazolin-3(4H)-yl)acetamide]
IC50 [1]: 231 µM | inhibition at 4 µg/mL [1]: 15.4% | inhibition at 20 µg/mL [1]: 29.3% | inhibition at 100 µg/mL [1]: 56.5% | inhibition at 250 µg/mL [1]: 97.8% | LC50 (Aedes aegypti larvae; 24 h): 15.1 µg/mL (≈ 45.9 µM) | LC50 (Aedes aegypti larvae; 48 h): 10.1 µg/mL (≈ 30.8 µM) | LC50 (Aedes aegypti larvae; 72 h): 4.42 µg/mL (≈ 13.5 µM) | LC50 (Aedes aegypti larvae; 96 h): 1.8 µg/mL (≈ 5.49 µM)

Cc1nc2ccccc2c(=O)n1CC(=O)Nc1ccc([N+](=O)[O-])cc1 [4i, 2-(2-Methyl-4-oxoquinazolin-3(4H)-yl)-N-(4-nitrophenyl)acetamide]
solubility [2]: insoluble; also recorded: not soluble | IC50 [1]: 454 µM | inhibition at 4 µg/mL [1]: 2.5% | inhibition at 20 µg/mL [1]: 6.08% | inhibition at 100 µg/mL [1]: 35.5% | inhibition at 250 µg/mL [1]: 75.6%

Cc1nc2ccccc2c(=O)n1CC(=O)Nc1ccccc1Cl [4d, N-(2-Chlorophenyl)-2-(2-methyl-4-oxoquinazolin-3(4H)-yl)acetamide]
IC50 [1]: 462 µM | inhibition at 4 µg/mL [1]: 7.58% | inhibition at 20 µg/mL [1]: 19.2% | inhibition at 100 µg/mL [1]: 36.5% | inhibition at 250 µg/mL [1]: 70.3% | LC50 (Aedes aegypti larvae; 24 h): 52.4 µg/mL (≈ 160 µM) | LC50 (Aedes aegypti larvae; 48 h): 22.7 µg/mL (≈ 69.3 µM) | LC50 (Aedes aegypti larvae; 72 h): 4.2 µg/mL (≈ 12.8 µM)
